From ChEMBL document CHEMBL3243931, “Dihydroretinoic acids and their derivatives. Synthesis and biological activity” (1977)
Calls of active or inactive are those of the source. The calls are words filed in the database; no cut-off is given here.

Legend:
Mus musculus [1] = test: Activity against chemically-induced skin papillomas in Swiss albino mouse assessed as change in total papilloma diameter at 80 mg/kg/day, ip administered five times per week for 2 weeks measured on day 14; type: functional; details: route intraperitoneal
Hamster [2] = test: Reversal of keratinized lesions in vitamin A deficient hamster tracheal organ culture assessed as cultures with keratin and keratohyaline granules at 0.1 uM after 7 days (reference value: 93%); type: functional, Cricetinae, Trachea
Hamster [3] = test: Reversal of keratinized lesions in vitamin A deficient hamster tracheal organ culture assessed as cultures with keratin and keratohyaline granules at 10 nM after 7 days (reference value: 93%); type: functional, Cricetinae, Trachea
[4] = Increase in RNA content in mouse epidermal cells at 1 uM after 3 days; type: functional
How it was run: (§1)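 Mouse skin epidermal cell cultures grown 3 days with retinoid added from Me2SO stock (final Me2SO ≤1.0%); controls received equivalent Me2SO and no retinoid. RNA measured; value is percentage increase over control cultures; 6–9 cultures per concentration.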

[5] = Increase in RNA content in mouse epidermal cells at 0.1 uM after 3 days; type: functional; how it was run: as §1
[6] = Increase in RNA content in mouse epidermal cells at 10 nM after 3 days; type: functional; how it was run: as §1
[7] = Increase in RNA content in mouse epidermal cells at 1 nM after 3 days; type: functional; how it was run: as §1
Mus musculus [8] = test: Activity against chemically-induced skin papillomas in Swiss albino mouse assessed as change in total papilloma diameter at 40 mg/kg/day, ip administered five times per week for 2 weeks measured on day 14; type: functional; details: route intraperitoneal
Hamster [9] = test: Reversal of keratinized lesions in vitamin A deficient hamster tracheal organ culture assessed as cultures with keratin and keratohyaline granules at 1 nM after 7 days (reference value: 93%); type: functional, Cricetinae, Trachea
[10] = Increase in RNA content in mouse epidermal cells at 0.1 nM after 3 days; type: functional; how it was run: as §1
Mus musculus [11] = species on record: Mus musculus; test: Increase in DNA content in mouse epidermal cells; type: functional, cell-based
How it was run: (§2)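 Mouse skin epidermal cell cultures with retinoid added to the medium from Me2SO stock (final Me2SO ≤1.0%); controls given equivalent Me2SO; increase in DNA or protein content measured relative to cultures without retinoid.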

Mus musculus [12] = species on record: Mus musculus; test: Increase in protein content in mouse epidermal cells; type: functional, cell-based; how it was run: as §2
Mus musculus [13] = test: Activity against chemically-induced skin papillomas in Swiss albino mouse assessed as change in total papilloma diameter at 160 mg/kg/day, ip administered five times per week for 2 weeks measured on day 14; type: functional; details: route intraperitoneal
Hamster [14] = test: Reversal of keratinized lesions in vitamin A deficient hamster tracheal organ culture assessed as cultures with keratin and keratohyaline granules at 1 uM after 7 days (reference value: 93%); type: functional, Cricetinae, Trachea
Mus musculus [15] = test: Activity against chemically-induced skin papillomas in Swiss albino mouse assessed as change in total papilloma diameter at 10 mg/kg/day, ip administered five times per week for 2 weeks measured on day 14; type: functional; details: route intraperitoneal

Row | Structure (SMILES) | Activity (Mus musculus [1]) [%] | Cultures with keratinized lesions (Hamster [2]) [%] | Activity (Hamster [3]) [%] | Activity [4] [%] | Activity [5] [%] | Activity [6] [%] | Activity [7] [%] | further results
1 | COC(=O)/C=C(\C)CC/C=C(C)/C=C/c1c(C)cc(C)c(Cl)c1C | 29 |  |  |  |  |  |  | 
2 | COC(=O)/C=C(\C)CC/C=C(C)/C=C/c1c(C)cc(OC)c(Cl)c1C | 29 |  |  |  |  |  |  | 
3 | COC(=O)/C=C(C)/C=C/C=C(\C)CCc1c(C)cc(OC)c(Cl)c1C | 1 |  |  |  |  |  |  | 
4 | CCOC(=O)/C=C(C)/C=C/C=C(C)/C=C/C1=C(C)CCCC1(C)C | -47 | 0 | 0 | 123 | 102 | 57 | 23 | 
5 | CC1=C(/C=C/C(C)=C/C=C/C(C)=C/C(=O)O)C(C)(C)CCC1 [TRETINOIN] |  | 0 | 3 |  |  | 100 | 68 | Activity (Mus musculus [8]): -55%; Activity (Hamster [9]): 0%; Activity [10]: 19%
6 | COC(=O)/C=C(\C)CC/C=C(C)/C=C/C1=C(C)CCCC1(C)C | -13 | 24 | 83 | 21 | 5 | 9 | 3 | Activity (Mus musculus [11]): Active; Activity (Mus musculus [12]): Active
7 | CCOC(=O)CC(C)/C=C/C=C(C)/C=C/C1=C(C)CCCC1(C)C (stereo not drawn) |  | 12 | 83 | 69 | 13 | 12 | 12 | Activity (Mus musculus [13]): -14%; Activity (Mus musculus [11]): Active; Activity (Mus musculus [12]): Active
8 | CC1=C(CC/C(C)=C/C=C/C(C)=C\C(=O)O)C(C)(C)CCC1 | -28 |  |  |  |  |  |  | 
9 | COc1cc(C)c(CC/C(C)=C/C=C/C(C)=C/C(=O)O)c(C)c1C | -35 | 63 | 85 |  |  |  |  | Activity (Hamster [14]): 0%
10 | CC1=C(/C=C/C(C)C/C=C/C(C)=C/C(=O)O)C(C)(C)CCC1 (racemic) |  | 52 | 96 | 118 | 29 | 28 | 3 | Activity (Mus musculus [11]): Active; Activity (Mus musculus [12]): Active
11 | CC1=C(CC/C(C)=C/C=C/C(C)=C/C(=O)O)C(C)(C)CCC1 | -33 | 0 | 25 | 106 | 115 | 82 | 1 | Activity (Mus musculus [11]): Active; Activity (Mus musculus [12]): Active
12 | COc1cc(C)c(/C=C/C(C)=C/CC/C(C)=C/C(=O)O)c(C)c1C | -17 | 44 | 86 |  |  |  |  | Activity (Mus musculus [13]): -66%; Activity (Hamster [14]): 0%
13 | COC(=O)/C=C(C)/C=C/C=C(C)/C=C/C1=C(C)CCCC1(C)C [RETINOIC ACID METHYL ESTER] |  | 0 | 0 | 126 | 75 | 25 | 8 | 
14 | CC(/C=C/C1C(C)CCCC1(C)C)=C\C=C\C(C)=C\C(=O)O (stereo not drawn) |  | 0 | 0 |  |  |  |  | Activity (Mus musculus [15]): -9%; Activity (Hamster [9]): 6%
15 | COc1cc(C)c(/C=C/C(C)=C/C=C/C(C)=C/C(=O)O)c(C)c1C [ACITRETIN] |  | 0 | 35 |  |  |  |  | Activity (Mus musculus [15]): -43%; Activity (Hamster [9]): 100%; Activity (Hamster [14]): 0%
16 | COC(=O)/C=C(C)/C=C/C=C(\C)CCc1c(C)cc(N(C)C)cc1C | 20 |  |  |  |  |  |  | 
